Laboratory results reported in ChEMBL document CHEMBL4725350, “2-Oxaadamant-1-yl Ureas as Soluble Epoxide Hydrolase Inhibitors: In Vivo Evaluation in a Murine Model of Acute Pancreatitis” (J Med Chem, 2020).
Calls of active or inactive are those of the source. The calls are words filed in the database; no cut-off is given here.

What was measured:
[1] = Cmax in CD-1 mouse at 1 mg/kg, ip measured up to 24 hrs by LC-MS analysis; format: ADME, organism-based; design: route intraperitoneal, dose 1 mg/kg, time <=24; conditions: in vivo
Procedure, shortened: (§1)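 Single dose, 1 mg/kg, given to mice intravenously or intraperitoneally. Parameters are taken from the plasma concentration–time profile: T1/2, Tmax, Cmax, C0 (iv only), AUClast, AUCINF_obs, Vz and Cl. Bioavailability is derived from ip versus iv exposure.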

[2] = AUClast in CD-1 mouse at 1 mg/kg, ip measured up to 24 hrs by LC-MS analysis; format: ADME, organism-based; design: route intraperitoneal, dose 1 mg/kg, time <=24; conditions: in vivo; procedure, shortened: as §1
[3] = AUC (infinity) in CD-1 mouse at 1 mg/kg, ip measured up to 24 hrs by LC-MS analysis; format: ADME, organism-based; design: route intraperitoneal, dose 1 mg/kg, time <=24; conditions: in vivo; procedure, shortened: as §1
[4] = Clearance in CD-1 mouse at 1 mg/kg, ip measured up to 24 hrs by LC-MS analysis; format: ADME, organism-based; conditions: in vivo; procedure, shortened: as §1
[5] = Tmax in CD-1 mouse at 1 mg/kg, iv measured up to 24 hrs by LC-MS analysis; format: ADME, organism-based; conditions: in vivo; procedure, shortened: as §1
[6] = Initial plasma concentration in CD-1 mouse at 1 mg/kg, iv measured up to 24 hrs by LC-MS analysis; format: ADME, organism-based; conditions: in vivo; procedure, shortened: as §1
[7] = Clearance in CD-1 mouse at 1 mg/kg, iv measured up to 24 hrs by LC-MS analysis; format: ADME, organism-based; conditions: in vivo; procedure, shortened: as §1
[8] = Acute toxicity in CD-1 mouse assessed as effect on body weight at 5 to 80 mg/kg, ip administered daily for 5 days and measured for 5 days; format: organism-based; conditions: in vivo, 240 h, dose 5-80 mg/kg, time 10 day
Procedure, shortened: (§2)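 Mice received the compound intraperitoneally once a day for five consecutive days at 5, 10, 20 and 80 mg/kg. Acute toxicity was judged from body weight during treatment, apparent behaviour problems and the presence of petechiae.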

[9] = Acute toxicity in CD-1 mouse assessed as petechiae at 5 to 80 mg/kg, ip administered daily for 5 days; format: organism-based; conditions: in vivo, 120 h, dose 5-80 mg/kg, time 5 day; procedure, shortened: as §2
Mus musculus [10] = experiment: Protection against cerulein-induced acute pancreatitis in C57BL/6J mouse assessed as reduction in IL1-beta mRNA level at 3 mg/kg administered 24 hrs post-cerulein addition and measured after 24 hrs by Trisure-reagent based RT-PCR analysis; format: functional, organism-based
Procedure, shortened: (§3)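 Post-induction (treatment) protocol in C57BL/6J mice. Acute pancreatitis is induced by several cerulein administrations, followed by ip sEH inhibitor at 3 or 30 mg/kg. Pancreatic mRNA of TNF-α, IL-1β, MCP-1 and ATF3 is quantified against control and cerulein-only groups. Mean ± SEM, n = 5 per group.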

Mus musculus [11] = experiment: Protection against cerulein-induced acute pancreatitis in C57BL/6J mouse assessed as reduction in MCP1 mRNA level at 30 mg/kg administered 24 hrs post-cerulein addition and measured after 24 hrs by Trisure-reagent based RT-PCR analysis; format: functional, organism-based; procedure, shortened: as §3
Mus musculus [12] = experiment: Protection against cerulein-induced acute pancreatitis in C57BL/6J mouse assessed as reduction in TNF-alpha mRNA level at 30 mg/kg administered twice per day for 5 days followed by cerulein addition and measured 24 hrs post-last dose by Trisure-reagent based RT-PCR analysis; format: functional, organism-based; conditions: time 6.0 day
Procedure, shortened: (§4)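 Pre-induction (prevention) protocol in C57BL/6J mice. Inhibitor is given ip at 30 mg/kg before cerulein induction of acute pancreatitis. Pancreatic mRNA of TNF-α, IL-1β, MCP-1 and ATF3 is compared with control and cerulein-only mice. Mean ± SEM, n = 5 per group.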

Mus musculus [13] = experiment: Protection against cerulein-induced acute pancreatitis in C57BL/6J mouse assessed as reduction in IL-1beta mRNA level at 30 mg/kg administered twice per day for 5 days followed by cerulein addition and measured 24 hrs post-last dose by Trisure-reagent based RT-PCR analysis; format: functional, organism-based; conditions: time 6.0 day; procedure, shortened: as §4
Mus musculus [14] = experiment: Protection against cerulein-induced acute pancreatitis in C57BL/6J mouse assessed as reduction in inflammation at 30 mg/kg administered 24 hrs post-cerulein addition and measured after 24 hrs by H and E staining based histological analysis; format: functional, organism-based
Procedure, shortened: (§5)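 H&E-stained pancreas sections are scored for edema and inflammation. Groups are control, cerulein and cerulein plus inhibitor, in both the pre-induction and post-induction cerulein acute pancreatitis models in mice.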

Mus musculus [15] = experiment: Protection against cerulein-induced acute pancreatitis in C57BL/6J mouse assessed as reduction in edema at 30 mg/kg administered twice per day for 5 days followed by cerulein addition and measured 24 hrs post-last dose by H and E staining based histological analysis; format: functional, organism-based; conditions: time 6.0 day; procedure, shortened: as §5
Mus musculus [16] = experiment: Protection against cerulein-induced acute pancreatitis in C57BL/6J mouse assessed as reduction in inflammation at 30 mg/kg administered twice per day for 5 days followed by cerulein addition and measured 24 hrs post-last dose by H and E staining based histological analysis; format: functional, organism-based; conditions: time 6.0 day; procedure, shortened: as §5
[17] = Apparent permeability across basolateral to apical side in human Caco-2 cells at 10 uM measured after 2 hrs by LC-MS/MS analysis; conditions: caco-2, 2 h
Homo sapiens [18] = organism: Homo sapiens; experiment: Selectivity ratio of inhibition of recombinant human CYP1A2 to IC50 for inhibition of recombinant human soluble epoxide hydrolase
Homo sapiens [19] = organism: Homo sapiens; experiment: Selectivity ratio of inhibition of recombinant human CYP2C19 to IC50 for inhibition of recombinant human soluble epoxide hydrolase
Homo sapiens [20] = organism: Homo sapiens; experiment: Selectivity ratio of inhibition of recombinant human CYP3A4 to IC50 for inhibition of recombinant human soluble epoxide hydrolase using DBF as substrate
[21] = Selectivity ratio of inhibition of recombinant human CYP1A2 to IC50 for inhibition of recombinant mouse soluble epoxide hydrolase
[22] = Selectivity ratio of inhibition of recombinant human CYP2C9 to IC50 for inhibition of recombinant mouse soluble epoxide hydrolase
[23] = Selectivity ratio of inhibition of recombinant human CYP2D6 to IC50 for inhibition of recombinant mouse soluble epoxide hydrolase

## CC(C)S(=O)(=O)N1CCC(NC(=O)NC23CC4CC(CC(C4)O2)C3)CC1
[1]
  Cmax: 117.33 ng/mL
[2]
  AUClast: 34.67 ng·h/mL
[3]
  AUC: 35.2 ng·h/mL
[4]
  CL/F: 474 mL/min/kg
[5]
  Tmax: 9.6 min
[6]
  C0: 236.23 ng/mL
[7]
  CL: 16.77 L/h/kg
[8]
  Activity: Non-Toxic
[9]
  Activity: Non-Toxic
Mus musculus [10]
  Activity: inactive
Mus musculus [11]
  Activity: Active
Mus musculus [12]
  Activity: Active
Mus musculus [13]
  Activity: Active
Mus musculus [14]
  Activity: Active
Mus musculus [15]
  Activity: Active
Mus musculus [16]
  Activity: Active

## CC(=O)N1CCC(NC(=O)NC23CC4CC(CC(C4)O2)C3)CC1
[17]
  Papp: 94.5 nm/s
Homo sapiens [18]
  Selectivity ratio: > 100
Homo sapiens [19]
  Selectivity ratio: > 100
Homo sapiens [20]
  Selectivity ratio: > 100
[21]
  Selectivity ratio: > 100
[22]
  Selectivity ratio: > 100
[23]
  Selectivity ratio: > 100
